Experimental data taken from ChEMBL document CHEMBL3763128, “Synthesis and antibacterial evaluation of novel 4″-glycyl linked quinolyl-azithromycins with potent activity against macrolide-resistant pathogens” (2016).
Values after ≈ are worked out from the molar mass of the structure shown.

Assays:
Format in all cases: functional
Streptococcus pneumoniae [1] = assay: Antibacterial activity against constitutive macrolide-lincosamide-streptogramin B resistant Streptococcus pneumoniae by agar microdilution method
Summary of the method: (§1)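 Agar microdilution per NCCLS guidelines; MIC reported in μg/mL; differences treated as significant only when more than a factor of 2 (one dilution) apart.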

Staphylococcus aureus [2] = assay: Antibacterial activity against inducibly macrolide-lincosamide-streptogramin B resistant Staphylococcus aureus by agar microdilution method; summary of the method: as §1
Staphylococcus aureus [3] = assay: Antibacterial activity against constitutive macrolide-lincosamide-streptogramin B resistant Staphylococcus aureus by agar microdilution method; summary of the method: as §1
Streptococcus pyogenes [4] = assay: Antibacterial activity against erythromycin-susceptible Streptococcus pyogenes by agar microdilution method
Summary of the method: (§2)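 MIC by agar microdilution following NCCLS guidelines. Values in μg/mL. Only differences of more than one twofold dilution were treated as significant. Ery-S denotes erythromycin-susceptible strains.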

Staphylococcus aureus [5] = assay: Antibacterial activity against erythromycin-susceptible Staphylococcus aureus by agar microdilution method; summary of the method: as §2
Streptococcus pyogenes [6] = assay: Antibacterial activity against constitutive macrolide-lincosamide-streptogramin B resistant Streptococcus pyogenes by agar microdilution method; summary of the method: as §1
Moraxella catarrhalis = assay: Antibacterial activity against Moraxella catarrhalis by agar microdilution method; summary of the method: as §2
Streptococcus pneumoniae [7] = assay: Antibacterial activity against efflux mediated macrolide resistant Streptococcus pneumoniae by agar microdilution method; summary of the method: as §1
Streptococcus pyogenes [8] = assay: Antibacterial activity against efflux mediated macrolide resistant Streptococcus pyogenes by agar microdilution method; summary of the method: as §1
Staphylococcus aureus [9] = assay: Antibacterial activity against efflux mediated macrolide resistant Staphylococcus aureus by agar microdilution method; summary of the method: as §1
Streptococcus pneumoniae [10] = assay: Antibacterial activity against erythromycin-susceptible Streptococcus pneumoniae by agar microdilution method; summary of the method: as §2
Haemophilus influenzae = assay: Antibacterial activity against Haemophilus influenzae by agar microdilution method; summary of the method: as §2
Streptococcus pyogenes [11] = assay: Antibacterial activity against inducibly macrolide-lincosamide-streptogramin B resistant Streptococcus pyogenes by agar microdilution method; summary of the method: as §1

| Structure (SMILES) | MIC (Streptococcus pneumoniae [1]) | MIC (Staphylococcus aureus [2]) | MIC (Staphylococcus aureus [3]) | MIC (Streptococcus pyogenes [4]) | MIC (Staphylococcus aureus [5]) | MIC (Streptococcus pyogenes [6]) | MIC (Moraxella catarrhalis) | MIC (Streptococcus pneumoniae [7]) | MIC (Streptococcus pyogenes [8]) | MIC (Staphylococcus aureus [9]) | MIC (Streptococcus pneumoniae [10]) | MIC (Haemophilus influenzae) | MIC (Streptococcus pyogenes [11]) |
| --- | --- | --- | --- | --- | --- | --- | --- | --- | --- | --- | --- | --- | --- |
| CC[C@H]1OC(=O)[C@@H](C)[C@H](O[C@@H]2C[C@](C)(OC)[C@H](OC(=O)CNC(=O)CCNCCOCCOCCNc3cc4c(=O)c(C(=O)O)cn(C5CC5)c4cc3Cl)[C@@H](C)O2)[C@H](C)[C@H](O[C@H]2O[C@@H](C)C[C@@H](N(C)C)[C@@H]2O)[C@@](C)(O)C[C@H](C)CN(C)[C@@H](C)[C@H](O)[C@@]1(C)O (stereo in doubt) | 4 µg/mL (≈ 3.15 µM) | 4 µg/mL (≈ 3.15 µM) | > 64 µg/mL | ≤ 0.125 µg/mL | ≤ 0.125 µg/mL | 8 µg/mL (≈ 6.3 µM) | 1 µg/mL (≈ 0.787 µM) | 1 µg/mL (≈ 0.787 µM) | 2 µg/mL (≈ 1.57 µM) | 0.5 µg/mL (≈ 0.394 µM) | ≤ 0.125 µg/mL | 4 µg/mL (≈ 3.15 µM) | 1 µg/mL (≈ 0.787 µM) |
| CC[C@H]1OC(=O)[C@@H](C)[C@H](O[C@@H]2C[C@](C)(OC)[C@H](OC(=O)CNCCCNCCOCCOCCNc3cc4c(=O)c(C(=O)O)cn(C5CC5)c4cc3Cl)[C@@H](C)O2)[C@H](C)[C@H](O[C@H]2O[C@@H](C)C[C@@H](N(C)C)[C@@H]2O)[C@@](C)(O)C[C@H](C)CN(C)[C@@H](C)[C@H](O)[C@@]1(C)O (stereo in doubt) | 1 µg/mL (≈ 0.796 µM) | 1 µg/mL (≈ 0.796 µM) | > 64 µg/mL | ≤ 0.125 µg/mL | ≤ 0.125 µg/mL | 2 µg/mL (≈ 1.59 µM) | 0.5 µg/mL (≈ 0.398 µM) | 0.5 µg/mL (≈ 0.398 µM) | 1 µg/mL (≈ 0.796 µM) | 1 µg/mL (≈ 0.796 µM) | ≤ 0.125 µg/mL | 2 µg/mL (≈ 1.59 µM) | 0.25 µg/mL (≈ 0.199 µM) |
| CC[C@H]1OC(=O)[C@@H](C)[C@H](O[C@@H]2C[C@](C)(OC)[C@H](OC(=O)CNC(=O)CCNCCNc3cc4c(=O)c(C(=O)O)cn(C5CC5)c4cc3Cl)[C@@H](C)O2)[C@H](C)[C@H](O[C@H]2O[C@@H](C)C[C@@H](N(C)C)[C@@H]2O)[C@@](C)(O)C[C@H](C)CN(C)[C@@H](C)[C@H](O)[C@@]1(C)O (stereo in doubt) | 0.5 µg/mL (≈ 0.423 µM) | 1 µg/mL (≈ 0.846 µM) | > 64 µg/mL | ≤ 0.125 µg/mL | ≤ 0.125 µg/mL | 0.5 µg/mL (≈ 0.423 µM) | 0.125 µg/mL (≈ 0.106 µM) | 0.25 µg/mL (≈ 0.212 µM) | 0.25 µg/mL (≈ 0.212 µM) | 0.5 µg/mL (≈ 0.423 µM) | ≤ 0.125 µg/mL | 0.5 µg/mL (≈ 0.423 µM) | 0.25 µg/mL (≈ 0.212 µM) |
